From ChEMBL document CHEMBL1128444 (J Med Chem, 1995) come the findings set out here.

Molecules are shown by their SMILES.

The term IC50 denotes the concentration needed to halve the response being measured.

Experiment [1] deals with Sodium-dependent dopamine transporter (Rattus norvegicus, UniProt P23977). Kind of experiment: Binding affinity at the Dopamine transporter in rat striata by inhibition of 0.5 nM [3H]WIN-35428 binding.
Experiment [2] concerns the target Monoamine transporters; Norepininephrine & dopamine (Rattus norvegicus) (UniProt P23977+Q9WTR4). Description: Ratio of IC50 value against NE to that of DA transporters. In kind it is protein assay. A digest of the protocol: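 Competition binding against 0.5 nM [3H]WIN 35,428 (DA transporter) or 0.5 nM [3H]nisoxetine (NE transporter). The IC50 is the mean ± standard error of three or four experiments, each run in triplicate. Selectivity ratios are NE/DA or 5-HT/DA quotients of the IC50 values.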

The target of experiment [3] is Sodium-dependent serotonin transporter (Rattus norvegicus, UniProt P31652). Kind of experiment: Binding affinity at the Serotonin transporter in rat midbrain by inhibition of 0.5 nM [3H]-paroxetine binding. In kind it is tissue-based.
Sequence of Sodium-dependent serotonin transporter (P31652 whole entry): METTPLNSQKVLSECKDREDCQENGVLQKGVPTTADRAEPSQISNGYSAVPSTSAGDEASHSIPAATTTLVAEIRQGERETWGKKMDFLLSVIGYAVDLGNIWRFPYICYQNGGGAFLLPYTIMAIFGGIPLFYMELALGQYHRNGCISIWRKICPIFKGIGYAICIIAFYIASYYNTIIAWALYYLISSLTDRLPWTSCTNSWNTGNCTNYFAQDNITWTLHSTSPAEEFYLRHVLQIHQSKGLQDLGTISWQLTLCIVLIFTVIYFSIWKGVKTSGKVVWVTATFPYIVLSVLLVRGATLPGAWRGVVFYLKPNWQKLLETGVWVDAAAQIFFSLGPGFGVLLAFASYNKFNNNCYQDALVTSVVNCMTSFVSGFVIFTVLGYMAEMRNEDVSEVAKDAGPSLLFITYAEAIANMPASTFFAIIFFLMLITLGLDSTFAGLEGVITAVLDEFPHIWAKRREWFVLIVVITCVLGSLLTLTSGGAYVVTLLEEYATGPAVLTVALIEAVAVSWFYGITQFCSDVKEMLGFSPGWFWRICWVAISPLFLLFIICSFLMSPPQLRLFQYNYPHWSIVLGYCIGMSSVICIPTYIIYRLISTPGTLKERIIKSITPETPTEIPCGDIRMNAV
Experiment [4] concerns the target Monoamine transporters; serotonin & dopamine (Rattus norvegicus) (UniProt P31652+P23977). Kind of experiment: Ratio of IC50 value against Serotonin transporter to that of dopamine transporter. In kind it is protein assay.
For experiment [5], the target named is Norepinephrine transporter (Rattus norvegicus, UniProt Q9WTR4). Description: Binding affinity at the Norepinephrine transporter in rat frontal cortex by inhibition of 0.5 nM [3H]nisoxetine binding. In kind it is tissue-based.
Sequence of Norepinephrine transporter (Q9WTR4 whole entry): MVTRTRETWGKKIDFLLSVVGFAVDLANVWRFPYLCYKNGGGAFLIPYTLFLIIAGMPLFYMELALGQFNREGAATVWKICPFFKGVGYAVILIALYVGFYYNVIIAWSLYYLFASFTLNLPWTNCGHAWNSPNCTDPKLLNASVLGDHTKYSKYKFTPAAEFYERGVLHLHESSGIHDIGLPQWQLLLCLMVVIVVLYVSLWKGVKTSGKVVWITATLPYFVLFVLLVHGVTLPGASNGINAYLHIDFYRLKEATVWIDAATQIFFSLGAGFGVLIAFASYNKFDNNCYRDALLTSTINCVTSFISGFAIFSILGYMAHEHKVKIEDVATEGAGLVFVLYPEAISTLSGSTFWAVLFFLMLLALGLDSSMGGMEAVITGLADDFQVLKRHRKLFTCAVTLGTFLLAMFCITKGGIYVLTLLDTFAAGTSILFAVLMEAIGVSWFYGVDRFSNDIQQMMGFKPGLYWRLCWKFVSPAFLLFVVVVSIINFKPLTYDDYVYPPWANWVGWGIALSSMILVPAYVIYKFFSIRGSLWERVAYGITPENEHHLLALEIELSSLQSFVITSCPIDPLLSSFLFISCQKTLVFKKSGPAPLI

Sequence of Monoamine transporters; serotonin & dopamine (Rattus norvegicus) (P23977 whole entry, looked up): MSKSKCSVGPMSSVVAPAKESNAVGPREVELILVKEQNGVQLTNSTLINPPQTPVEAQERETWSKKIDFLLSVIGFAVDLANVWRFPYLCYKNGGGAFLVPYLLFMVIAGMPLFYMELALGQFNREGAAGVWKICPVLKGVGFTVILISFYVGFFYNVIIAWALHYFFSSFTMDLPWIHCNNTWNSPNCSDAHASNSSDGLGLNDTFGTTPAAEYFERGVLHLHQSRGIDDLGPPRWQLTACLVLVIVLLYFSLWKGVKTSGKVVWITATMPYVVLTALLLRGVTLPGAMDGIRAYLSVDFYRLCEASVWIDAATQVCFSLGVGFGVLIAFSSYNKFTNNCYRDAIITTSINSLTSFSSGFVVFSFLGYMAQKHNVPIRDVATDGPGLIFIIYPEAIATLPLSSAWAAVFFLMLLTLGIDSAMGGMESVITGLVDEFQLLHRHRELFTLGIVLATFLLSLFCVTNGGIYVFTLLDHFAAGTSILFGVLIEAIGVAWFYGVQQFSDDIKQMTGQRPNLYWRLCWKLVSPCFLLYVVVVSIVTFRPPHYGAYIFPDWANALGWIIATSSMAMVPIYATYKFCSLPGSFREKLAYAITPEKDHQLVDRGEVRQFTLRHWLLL
Sequence of Monoamine transporters; serotonin & dopamine (Rattus norvegicus) (P31652 whole entry, looked up): as the sequence (P31652 whole entry) above
Sequence of Sodium-dependent dopamine transporter (P23977 whole entry): as the sequence (P23977 whole entry, looked up) above

Turning to `CN1C2CCC1C(C(=O)OCCc1ccccc1)C(OC(=O)c1ccccc1)C2` (stereo not drawn), the IC50 in experiment [1] turned out to be 181 nM; in experiment [3], 615 nM; in experiment [5], 19900 nM. Also, the Ratio in experiment [2] amounted to 110; in experiment [4], 3.4.

As to `Cc1ccc(OC(=O)C2C(c3ccc(C)cc3)CC3CCC2N3C)cc1` (stereo not drawn), the IC50 came to 81.2 nM in experiment [1], 16000 nM in experiment [3] and 4100 nM in experiment [5]. Also, the Ratio in experiment [2] came out at 50; in experiment [4] it was 197.

As to `CN1C2CCC1C(C(=O)Oc1ccc(I)cc1)C(c1ccc(Cl)cc1)C2` (stereo not drawn), the IC50 in experiment [1] stood at 32.6 nM; in experiment [3] it was 1230 nM; in experiment [5], 968 nM. In addition, the Ratio in experiment [2] is 30; in experiment [4] it was 38.

Take `COc1ccc(OC(=O)C2C(c3ccc(C)cc3)CC3CCC2N3C)cc1` (stereo not drawn): the IC50 in experiment [1] came to 95.6 nM; in experiment [3], 82300 nM; in experiment [5] it was 3150 nM. Further, the figures for the Ratio in experiment [2] and in experiment [4] were 33 and 861, respectively.

Regarding `CN1C2CCC1C(C(=O)N1CCC1)C(c1ccc(Cl)cc1)C2` (stereo not drawn), the half-maximal inhibitory concentration (IC50) in experiment [1] amounted to 6.57 nM; in experiment [3], 814 nM; in experiment [5] it was 990 nM. The Ratio in experiment [2] stood at 151; in experiment [4], 124.

With `CN1C2CCC1C(C(=O)Oc1ccccc1)C(OC(=O)c1ccccc1)C2` (stereo not drawn), the half-maximal inhibitory concentration (IC50) in experiment [1] is 112 nM; in experiment [3], 33700 nM; in experiment [5], 31000 nM. The Ratio was 277 in experiment [2] and 301 in experiment [4].

For `CN(C)C(=O)C1C(c2ccc(Cl)cc2)CC2CCC1N2C` (stereo not drawn), the half-inhibitory concentration (IC50) is 1.38 nM in experiment [1], 1080 nM in experiment [3] and 942 nM in experiment [5]. Moreover, the Ratio in experiment [2] was found to be 683; in experiment [4] it was 782.

`CCN(CC)C(=O)C1C(c2ccc(Cl)cc2)CC2CCC1N2C` (stereo not drawn): the concentration for half-maximal inhibition (IC50) in experiment [1] worked out at 5.48 nM; in experiment [3], 9430 nM; in experiment [5], 5530 nM. The results for the Ratio in experiment [2] and in experiment [4] were 1010 and 1730, respectively.

For the molecule `Cc1ccc(C2CC3CCC(C2C(=O)OC2CC2)N3C)cc1` (stereo not drawn), the half-maximal inhibitory concentration (IC50) is 1.68 nM in experiment [1] and 644 nM in experiment [5]. The Ratio was 383 in experiment [2] and 634 in experiment [4].

On to `CCOC(=O)C1C(OC(=O)c2ccccc2)CC2CCC1N2C` (stereo not drawn), for which the half-inhibitory concentration (IC50) in experiment [1] is 195 nM; in experiment [3], 5800 nM; in experiment [5] it was 10000 nM. The Ratio was 51 in experiment [2] and 30 in experiment [4].

Take `Cc1ccc(C2CC3CCC(C2C(=O)OC2CCC2)N3C)cc1` (stereo not drawn): the IC50 in experiment [1] turned out to be 3.74 nM; in experiment [3], 2020 nM; in experiment [5], 4740 nM. Moreover, the Ratio in experiment [2] was found to be 1270; in experiment [4], 540.

In the case of `CN1[C@H]2CC[C@@H]1[C@@H](C(=O)N1CCCC1)[C@@H](c1ccc(Cl)cc1)C2`, the IC50 in experiment [1] was 1.38 nM; in experiment [3], 12400 nM; in experiment [5] it was 3950 nM. The Ratio was 2860 in experiment [2] and 8980 in experiment [4].

`COC(=O)C1C(c2ccc(N)c(I)c2)CC2CCC1N2C` (stereo not drawn): the half-inhibitory concentration (IC50) is 1.35 nM in experiment [1], 120 nM in experiment [3] and 1330 nM in experiment [5]. The Ratio in experiment [2] was determined as 984; in experiment [4], 89.

Regarding `CN1C2CCC1C(C(=O)OC1CC1)C(c1ccc(Cl)cc1)C2` (stereo not drawn), the 50% inhibitory concentration (IC50) in experiment [1] is 0.96 nM; in experiment [5], 235 nM. The Ratio in experiment [2] was found to be 245; in experiment [4] it was 175.

As to `Cc1cccc(OC(=O)C2C(c3ccc(Cl)cc3)CC3CCC2N3C)c1` (stereo not drawn), the values for the IC50 in experiment [1] and in experiment [5] were 9.37 nM and 2740 nM, respectively. Moreover, the Ratio turned out to be 293 in experiment [2] and 230 in experiment [4].

For the molecule `Cc1ccc(OC(=O)C2C(c3ccc(Cl)cc3)CC3CCC2N3C)cc1` (stereo not drawn), the IC50 was 27.4 nM in experiment [1] and 1280 nM in experiment [5]. Besides, the Ratio in experiment [2] was 45; in experiment [4], 44.

Take `CON(C)C(=O)C1C(OC(=O)c2ccccc2)CC2CCC1N2C` (stereo not drawn): the half-inhibitory concentration (IC50) in experiment [1] turned out to be 60 nM; in experiment [3], 28200 nM; in experiment [5], 3940 nM. Also, the Ratio in experiment [2] was found to be 66; in experiment [4] it was 469.

With `CN(C)C(=O)C1C(OC(=O)c2ccccc2)CC2CCC1N2C` (stereo not drawn), the IC50 in experiment [1] was 127 nM; in experiment [3] it was 144000 nM; in experiment [5], 7330 nM. The Ratio in experiment [2] worked out at 58; in experiment [4], 1130.

On to `Cc1ccc(C2CC3CCC(C2C(=O)N2CCOCC2)N3C)cc1` (stereo not drawn), for which the IC50 is 11.7 nM in experiment [1], above 100000 nM in experiment [3] and 23600 nM in experiment [5]. Further, the Ratio in experiment [2] is 2020; in experiment [4], above 8550.

Take `CCC(CC)OC(=O)C1C(c2ccc(C)cc2)CC2CCC1N2C` (stereo not drawn): the IC50 is 19.1 nM in experiment [1] and 3440 nM in experiment [5]. The Ratio was found to be 180 in experiment [2] and 236 in experiment [4].

Take `CNC(=O)C1C(c2ccc(Cl)cc2)CC2CCC1N2C` (stereo not drawn): the figures for the IC50 in experiment [1], in experiment [3] and in experiment [5] were 12.4 nM, 1310 nM and 1580 nM, respectively. Also, the Ratio in experiment [2] came out at 128; in experiment [4], 106.

With `CN1[C@H]2CC[C@@H]1[C@@H](C(=O)N1CCCC1)[C@@H](c1ccc(I)cc1)C2`, the IC50 in experiment [1] was found to be 0.37 nM; in experiment [3], 1730 nM; in experiment [5], 991 nM. The results for the Ratio in experiment [2] and in experiment [4] were 2680 and 4670, respectively.

For `CCN(CC)C(=O)C1C(c2ccc(C)cc2)CC2CCC1N2C` (stereo not drawn), the figures for the IC50 in experiment [1], in experiment [3] and in experiment [5] were 24.7 nM, 33900 nM and 6220 nM, respectively. Besides, the Ratio in experiment [2] came out at 252; in experiment [4], 1370.

For `Cc1ccc(C2CC3CCC(C2C(=O)Oc2cccc(C)c2)N3C)cc1` (stereo not drawn), the figures for the IC50 in experiment [1] and in experiment [5] were 8.19 nM and 2140 nM, respectively. Besides, the figures for the Ratio in experiment [2] and in experiment [4] were 261 and 639, respectively.

`CN1C2CCC1C(C(=O)N1CCCO1)C(c1ccc(I)cc1)C2` (stereo not drawn): the figures for the IC50 in experiment [1], in experiment [3] and in experiment [5] were 0.75 nM, 130 nM and 357 nM, respectively. Besides, the Ratio in experiment [2] was determined as 476; in experiment [4], 173.

In the case of `CONC(=O)C1C(c2ccc(Cl)cc2)CC2CCC1N2C` (stereo not drawn), the IC50 in experiment [1] was found to be 10.7 nM; in experiment [3] it was 43700 nM; in experiment [5], 9910 nM. The Ratio turned out to be 826 in experiment [2] and 4080 in experiment [4].

Turning to `COc1ccc(OC(=O)C2C(c3ccc(Cl)cc3)CC3CCC2N3C)cc1` (stereo not drawn), the IC50 in experiment [1] worked out at 71 nM; in experiment [3], 19700 nM; in experiment [5], 1520 nM. Further, the results for the Ratio in experiment [2] and in experiment [4] were 21 and 277, respectively.

Turning to `CN1C2CCC1C(C(=O)N1CCCCC1)C(c1ccc(Cl)cc1)C2` (stereo not drawn), the IC50 in experiment [1] was 6.95 nM; in experiment [3], 3470 nM; in experiment [5], 1750 nM. Besides, the Ratio in experiment [2] is 252; in experiment [4], 499.

As to `COC(=O)C1C(c2ccc(Cl)c(Cl)c2)CC2CCC1N2C` (stereo not drawn), the IC50 was 0.79 nM in experiment [1], 3.13 nM in experiment [3] and 18 nM in experiment [5]. The Ratio in experiment [4] is 4.

In the case of `CC(C)OC(=O)C1C(c2ccccc2)CC2CCC1N2C` (stereo not drawn), the IC50 turned out to be 85.1 nM in experiment [1], 23100 nM in experiment [3] and 32000 nM in experiment [5]. The Ratio in experiment [2] was 377; in experiment [4], 272.

With `CCCOC(=O)C1C(OC(=O)c2ccccc2)CC2CCC1N2C` (stereo not drawn), the results for the IC50 in experiment [1], in experiment [3] and in experiment [5] were 196 nM, 4520 nM and 6120 nM, respectively. The Ratio in experiment [2] worked out at 31; in experiment [4], 23.

As to `CN1C2CCC1C(C(=O)OCc1ccccc1)C(OC(=O)c1ccccc1)C2` (stereo not drawn), the half-inhibitory concentration (IC50) was 257 nM in experiment [1], 302 nM in experiment [3] and 20800 nM in experiment [5]. In addition, the Ratio in experiment [2] came out at 81; in experiment [4] it was 1.2.

Take `CN1C2CCC1C(C(=O)Oc1ccc(Cl)cc1)C(c1ccc(Cl)cc1)C2` (stereo not drawn): the half-maximal inhibitory concentration (IC50) in experiment [1] is 55 nM; in experiment [3], 16900 nM; in experiment [5], 4880 nM. Moreover, the Ratio in experiment [2] worked out at 89; in experiment [4], 308.

As for `CON(C)C(=O)C1C(c2ccc(I)cc2)CC2CCC1N2C` (stereo not drawn), the IC50 in experiment [1] was 1.08 nM; in experiment [3], 73.9 nM; in experiment [5] it was 103 nM. Further, the Ratio was 95 in experiment [2] and 68 in experiment [4].

In the case of `CN1C2CCC1C(C(=O)N1CCCO1)C(c1ccc(Cl)cc1)C2` (stereo not drawn), the results for the IC50 in experiment [1], in experiment [3] and in experiment [5] were 1.47 nM, 2470 nM and 1080 nM, respectively. The results for the Ratio in experiment [2] and in experiment [4] were 736 and 1680, respectively.

Consider `CN1C2CCC1C(C(=O)N1CCOCC1)C(c1ccc(Cl)cc1)C2` (stereo not drawn), for which the IC50 stood at 2.9 nM in experiment [1], 88800 nM in experiment [3] and 8550 nM in experiment [5]. In addition, the results for the Ratio in experiment [2] and in experiment [4] were 2950 and 30600, respectively.

`CC(C)OC(=O)C1C(OC(=O)c2ccccc2)CC2CCC1N2C` (stereo not drawn): the IC50 in experiment [3] was determined as 25200 nM; in experiment [5], 30300 nM.

As for `COC(=O)C1C(c2ccc(Br)cc2)CC2CCC1N2C` (stereo not drawn), the IC50 in experiment [1] stood at 1.69 nM; in experiment [3], 10.6 nM. The Ratio is 22 in experiment [2] and 6 in experiment [4].

Consider `Cc1ccccc1OC(=O)C1C(c2ccc(Cl)cc2)CC2CCC1N2C` (stereo not drawn), for which the IC50 in experiment [1] was determined as 3.91 nM; in experiment [5] it was 4780 nM. Further, the figures for the Ratio in experiment [2] and in experiment [4] were 1220 and 965, respectively.
